In one series the target is MARK1 (Homo sapiens, UniProt Q9P0L2). As to the kind of experiment: KinaseSeeker kinase profiling, MARK1. The class given is binding. The note with it: read-out: inhibition of MARK1 (most inhibited kinase).
Series [1] has as its system AKT1, CAMK1, DDR2, GSK-3α, MAPK1, MET, PAK1, PDGFRB, PIM1, PKC-γ, PLK4, and SRC. As to the kind of experiment: KinaseSeeker kinase profiling, panel of 12 kinases. In kind it is binding. The following applies: at respective RAW264.7 IC50 concentrations (1j 28 µM, 1s 16 µM).
Series [2] has as its system LPS-induced NO production in RAW 264 macrophage cells. Nature of the series: Suppression of LPS-induced NO production in RAW 264.7 macrophage cells. In kind it is cell-based.
The test system of a further series is human whole blood. As to the kind of experiment: Agonism / hemolysis in human whole blood. The class given is cell-based. The following applies: up to 1 mM. The procedure, abridged: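 Human whole blood from healthy consenting donors, anticoagulated with lepirudin (final 50 µg/mL), was added to tubes holding test compound or PBS with Ca2+/Mg2+. It was preincubated 5–10 min at 37 °C, then given E. coli 0111:B4 ultra-pure LPS (100 ng/mL) or endotoxin-free PBS and rotated 2 h at 37 °C. EDTA (final 10 mM) was added, and plasma TNF-α, IL-8 and IL-6 were measured by singleplex Bio-plex.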

Another series concerns MDR1-MDCK monolayer. Nature of the series: MDR1-MDCK permeability assay. The note with it: 5 µM, apical to basolateral and basolateral to apical. The class given is in vitro ADME.
A short description of series [3]: Metabolic stability in human liver microsomes. In kind it is in vitro ADME. The method, boiled down:
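Test compound (1 µM, <0.25% DMSO) was incubated at 37 °C with human liver microsomal protein (0.5 mg/mL). Cofactors were added to start reactions at 0, 10, 20, 30 and 60 min, with a 5 µM testosterone positive control. NADPH addition was confirmed by fluorimetry. Compound-to-internal-standard peak-area ratio was read by LC-MS/MS without a standard curve. CLint = elimination rate constant / protein concentration.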
A general note: Liver microsomes are a subcellular fraction often used to study metabolism.

Series [4] is described as follows: Metabolic stability in human liver S9 fractions. In kind it is in vitro ADME. The procedure, abridged: (§1)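 Test compound (1 µM, <0.25% DMSO) was incubated at 37 °C with pooled liver S9 protein (1 mg/mL) and 1 mM each of NADPH, UDPGA, PAPS and GSH. Cofactors were added to start reactions at 0, 10, 20, 30 and 60 min, with testosterone and 7-hydroxycoumarin (20 µM each) as positive controls. Depletion was followed by LC-MS/MS peak-area ratio to internal standard, without a standard curve. CLint = k/P.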

Series [5] in a line: Metabolic stability in rat liver S9 fractions. In kind it is in vitro ADME. The method, boiled down: as §1
The target in the next series is T1, CYP1A2 (Homo sapiens, UniProt P05177).
T1 sequence (P05177 1-516): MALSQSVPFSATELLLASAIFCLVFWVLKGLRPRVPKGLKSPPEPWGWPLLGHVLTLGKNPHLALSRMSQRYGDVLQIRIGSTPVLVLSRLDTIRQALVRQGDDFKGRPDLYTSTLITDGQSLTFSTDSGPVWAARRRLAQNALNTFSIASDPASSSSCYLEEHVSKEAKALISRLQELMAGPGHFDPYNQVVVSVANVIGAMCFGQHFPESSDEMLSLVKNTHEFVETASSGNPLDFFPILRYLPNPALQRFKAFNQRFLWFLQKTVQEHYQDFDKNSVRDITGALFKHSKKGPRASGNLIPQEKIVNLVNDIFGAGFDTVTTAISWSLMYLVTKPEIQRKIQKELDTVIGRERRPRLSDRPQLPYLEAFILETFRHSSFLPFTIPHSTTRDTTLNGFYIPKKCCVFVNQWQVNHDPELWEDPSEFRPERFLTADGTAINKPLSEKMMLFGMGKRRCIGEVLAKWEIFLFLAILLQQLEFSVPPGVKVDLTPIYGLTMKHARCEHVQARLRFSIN
Nature of the series: CYP IC50 in human liver microsomes, CYP1A2. In kind it is in vitro ADME. The method, boiled down: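 Test compound was run at eight concentrations (0–100 µM), with α-naphthoflavone as positive control. Protein was precipitated and acetaminophen formation measured by LC-MS/MS. IC50 came from a sigmoidal nonlinear regression fit.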

A further series addresses PKC-γ (Homo sapiens, UniProt P05129). Nature of the series: KinaseSeeker kinase profiling, PKC-γ. In kind it is binding. The following applies: read-out: inhibition of PKC-γ (most inhibited kinase).

Molecules are shown by their SMILES. pIC50: −log10 of the molar value. Where “and” joins values, the source holds several entries; their conditions need not be identical. Identical values can stand only once.

For orientation: inhibition means the change of the read-out against control, counted positive when it falls. For orientation: microsomal CLint means a measure of how fast metabolising enzymes remove a compound, apart from limits set by blood flow. The pIC50 is the IC50 on a negative log10 scale, so that one unit is a factor of ten. Higher therefore signals a low IC50.

Sequence of MARK1 (Q9P0L2 whole entry, species assumed): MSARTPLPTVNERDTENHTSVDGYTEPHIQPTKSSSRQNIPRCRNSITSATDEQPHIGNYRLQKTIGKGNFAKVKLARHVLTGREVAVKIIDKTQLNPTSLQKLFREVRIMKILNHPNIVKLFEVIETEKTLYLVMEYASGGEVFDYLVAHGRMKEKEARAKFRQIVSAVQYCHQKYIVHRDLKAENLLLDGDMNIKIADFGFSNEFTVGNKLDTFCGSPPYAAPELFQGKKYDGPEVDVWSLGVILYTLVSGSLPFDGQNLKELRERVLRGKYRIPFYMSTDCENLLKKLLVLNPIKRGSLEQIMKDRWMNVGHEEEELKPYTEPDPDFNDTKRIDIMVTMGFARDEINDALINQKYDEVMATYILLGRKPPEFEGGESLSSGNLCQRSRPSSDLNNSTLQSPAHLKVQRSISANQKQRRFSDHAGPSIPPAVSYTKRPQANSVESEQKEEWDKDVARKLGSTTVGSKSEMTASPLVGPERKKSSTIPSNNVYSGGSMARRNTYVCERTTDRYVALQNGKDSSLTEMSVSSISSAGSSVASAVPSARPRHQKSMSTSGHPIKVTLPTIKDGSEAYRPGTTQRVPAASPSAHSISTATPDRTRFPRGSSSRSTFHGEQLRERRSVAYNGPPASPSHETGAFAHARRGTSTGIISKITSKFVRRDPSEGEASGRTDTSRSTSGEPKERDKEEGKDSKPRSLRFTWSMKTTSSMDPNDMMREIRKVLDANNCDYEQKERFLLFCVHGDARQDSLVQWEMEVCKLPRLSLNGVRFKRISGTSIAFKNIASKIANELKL

`Cc1nn(Cc2ccccc2Cl)c(C)c1CN(C)CC(O)COc1ccc(Cl)cc1` (stereo not drawn) [1s]: at MARK1, the inhibition at 16 µM was 26.7%. Moreover, in series [1], the “activity retained by the majority of the kinases” value was > 95% and 95%; the “maximal inhibition of any kinase of the panel” value was no more than 27%.
`Cc1nn(Cc2ccccc2)c(C)c1CN(C)CC(O)COc1ccccc1` (stereo not drawn) [1a, 1-(((1-benzyl-3,5-dimethyl-1H-pyrazol-4-yl)methyl)(methyl)amino)-3-phenoxypropan-2-ol]: the “suppression of NO signaling (in words)” value in series [2] is “ineffective at suppressing NO signaling”. For the same molecule, in the series with human whole blood, the “agonistic effects with respect to cytokine release or hemolysis” value was “no agonistic effects”.
In the case of `CCOc1ccc(OCC(O)CN(C)Cc2c(C)nn(Cc3ccccc3Cl)c2C)cc1` (stereo not drawn) [1j, 1-(((1-(2-chlorobenzyl)-3,5-dimethyl-1H-pyrazol-4-yl)methyl)(methyl)amino)-3-(4-ethoxyphenoxy)propan-2-ol], the “agonistic effects with respect to cytokine release or hemolysis” value in the series on human whole blood was “no agonistic effects”. Besides, the “brain-blood barrier permeability classification” value in the series on MDR1-MDCK monolayer was “high”. The same molecule displayed a microsomal CLint in [3] greater than 700 µL/min/mg. The intrinsic clearance (microsomal CLint) at 1 µM in [4] was found to be 300 µL/min/mg. In series [5], this molecule came in with a microsomal CLint greater than 350 µL/min/mg. The same molecule had a negative logarithm of the IC50 (pIC50) against CYP1A2 of less than 4.00. The inhibition at 28 µM on PKC-γ was found to be 22.4%. Also, in series [1], the “activity retained by the majority of the kinases” value is greater than 95% and the “maximal inhibition of any kinase of the panel” value is given as no more than 27%.
Consider `CCOc1ccc(OCC(O)CN(C)Cc2c(C)nn(Cc3ccccc3OC)c2C)cc1` (stereo not drawn) [1g], for which the “suppression of NO signaling (in words)” value in [2] is on record as “no detectable NO suppression”.
